Consider 32 compounds from ChEMBL document CHEMBL1154162, “Synthesis and structure-activity relationships of 2-(1,4'-bipiperidin-1'-yl)thiazolopyridine as H3 receptor antagonists” (Bioorg Med Chem Lett, 2009).

In data set [1] the target is Histamine H3 receptor (Homo sapiens, UniProt Q9Y5N1). The data set can be described thus: Displacement of [3H]N-alpha-methylhistamine from human recombinant histamine H3 receptor expressed in HEK293 cells. It counts as cell-based.
The target in the next data set is hERG (KCNH2) (Homo sapiens, UniProt Q12809). The data set can be described thus: in vitro.
The target of data set [2] is Histamine H3 receptor (Mus musculus, UniProt P58406). Briefly: Displacement of [3H]N-alpha-methylhistamine from mouse brain histamine H3 receptor. (Loss of bound radioactivity is the signal in a displacement assay; it reports binding, not function.)
Data set [3] concerns Mus musculus. Briefly: Ex vivo displacement of [3H]N-alpha-methylhistamine from histamine H3 receptor in ICR mouse at 10 mg/kg, po by receptor occupancy assay relative to control. The class given is functional. The gist of the method: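 ICR mice dosed orally at 10 mg/kg. Cortex dissected 4 h after dosing and homogenized in ice-cold 50 mM Na2HPO4–KH2PO4 buffer pH 6.8, then frozen at −80 °C for at least 12 h. Protein measured by BCA. Incubation 30 min at room temperature, in quadruplicate. Stopped by filtration on PEI-presoaked GF/B plates and counted. Specific binding calculated as total minus nonspecific.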

The nature of data set [4]: AUC (0 to 24 hrs) in monkey at 3 mg/kg, po. It counts as ADME, organism-based, Macaca mulatta. More on the design: time < 24 hr, dose 3 mg/kg, route oral. Particulars: rhesus monkey, plasma. The gist of the method: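 Monkeys dosed orally at 3 mg/kg. AUC calculated over 0–24 h.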
Data set [5] is described as follows: Cmax in rat. It counts as ADME, organism-based. Particulars: in vivo. The gist of the method:
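Rats dosed orally at 10 mg/kg. Cmax taken from the plasma profile.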

Data set [6] in a line: Cmax in monkey. It counts as ADME, organism-based, Macaca mulatta. As to conditions: rhesus monkey, in vivo. The gist of the method: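 Monkeys dosed orally at 3 mg/kg. Cmax taken from the plasma profile.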
Data set [7] in a line: in vivo. As to conditions: rat, plasma, po, 10 mg/kg.
Data set [8] is described as follows: in vivo. As to conditions: ICR, mouse, brain/plasma, po, 30 mg/kg.
In data set [9] the test system is Mus musculus. The data set can be described thus: Ex vivo displacement of [3H]N-alpha-methylhistamine from histamine H3 receptor in ICR mouse at 10 mg/kg, po by receptor occupancy assay relative to control.
The target in data set [10] is Histamine H3 receptor (Cavia porcellus, UniProt Q9JI35). The data set can be described thus: Antagonist activity at guinea pig jejunum histamine H3 receptor by electric field stimulation assay. The class given is functional, tissue-based. Particulars: read-out: pA2 (converted).
Histamine H3 receptor (Cavia porcellus, UniProt Q9JI35), sequence (Q9JI35 whole entry): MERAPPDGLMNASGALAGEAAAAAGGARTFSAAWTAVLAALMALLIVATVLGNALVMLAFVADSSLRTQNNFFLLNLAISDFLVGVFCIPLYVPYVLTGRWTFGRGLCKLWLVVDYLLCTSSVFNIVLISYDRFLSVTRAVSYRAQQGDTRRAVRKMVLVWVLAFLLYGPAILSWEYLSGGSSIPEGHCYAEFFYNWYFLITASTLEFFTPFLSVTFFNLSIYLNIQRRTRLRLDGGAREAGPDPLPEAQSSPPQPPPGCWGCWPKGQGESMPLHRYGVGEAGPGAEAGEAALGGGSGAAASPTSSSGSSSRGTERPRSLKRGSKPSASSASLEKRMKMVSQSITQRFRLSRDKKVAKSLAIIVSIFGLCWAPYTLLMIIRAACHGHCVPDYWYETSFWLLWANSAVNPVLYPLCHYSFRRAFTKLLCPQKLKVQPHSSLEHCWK

Histamine H3 receptor (Mus musculus, UniProt P58406), sequence (P58406 whole entry): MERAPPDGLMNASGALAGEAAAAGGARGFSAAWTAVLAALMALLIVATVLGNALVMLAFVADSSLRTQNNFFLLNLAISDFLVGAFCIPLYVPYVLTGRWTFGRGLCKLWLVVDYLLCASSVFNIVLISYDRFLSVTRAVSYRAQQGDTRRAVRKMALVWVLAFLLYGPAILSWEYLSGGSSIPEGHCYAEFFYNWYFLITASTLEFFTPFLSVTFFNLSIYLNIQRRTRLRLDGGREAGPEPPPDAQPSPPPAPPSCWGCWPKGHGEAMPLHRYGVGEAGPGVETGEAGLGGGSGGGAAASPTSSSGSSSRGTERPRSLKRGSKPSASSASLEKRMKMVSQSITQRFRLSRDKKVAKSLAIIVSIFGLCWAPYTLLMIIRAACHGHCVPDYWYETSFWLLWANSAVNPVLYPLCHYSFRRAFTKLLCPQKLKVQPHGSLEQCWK
Histamine H3 receptor (Homo sapiens, UniProt Q9Y5N1), sequence (Q9Y5N1 whole entry): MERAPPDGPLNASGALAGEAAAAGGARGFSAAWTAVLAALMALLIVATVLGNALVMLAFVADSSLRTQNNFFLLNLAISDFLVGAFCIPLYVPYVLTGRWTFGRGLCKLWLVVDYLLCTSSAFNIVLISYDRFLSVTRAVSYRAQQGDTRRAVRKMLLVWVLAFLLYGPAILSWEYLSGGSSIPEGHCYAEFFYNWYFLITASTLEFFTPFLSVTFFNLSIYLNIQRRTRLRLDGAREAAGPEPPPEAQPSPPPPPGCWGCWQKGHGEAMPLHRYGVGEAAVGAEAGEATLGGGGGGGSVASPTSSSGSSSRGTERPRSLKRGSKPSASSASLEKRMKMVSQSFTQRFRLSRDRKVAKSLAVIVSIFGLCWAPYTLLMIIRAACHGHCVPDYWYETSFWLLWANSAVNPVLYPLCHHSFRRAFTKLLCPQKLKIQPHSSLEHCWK
hERG (KCNH2), sequence (Q12809 whole entry): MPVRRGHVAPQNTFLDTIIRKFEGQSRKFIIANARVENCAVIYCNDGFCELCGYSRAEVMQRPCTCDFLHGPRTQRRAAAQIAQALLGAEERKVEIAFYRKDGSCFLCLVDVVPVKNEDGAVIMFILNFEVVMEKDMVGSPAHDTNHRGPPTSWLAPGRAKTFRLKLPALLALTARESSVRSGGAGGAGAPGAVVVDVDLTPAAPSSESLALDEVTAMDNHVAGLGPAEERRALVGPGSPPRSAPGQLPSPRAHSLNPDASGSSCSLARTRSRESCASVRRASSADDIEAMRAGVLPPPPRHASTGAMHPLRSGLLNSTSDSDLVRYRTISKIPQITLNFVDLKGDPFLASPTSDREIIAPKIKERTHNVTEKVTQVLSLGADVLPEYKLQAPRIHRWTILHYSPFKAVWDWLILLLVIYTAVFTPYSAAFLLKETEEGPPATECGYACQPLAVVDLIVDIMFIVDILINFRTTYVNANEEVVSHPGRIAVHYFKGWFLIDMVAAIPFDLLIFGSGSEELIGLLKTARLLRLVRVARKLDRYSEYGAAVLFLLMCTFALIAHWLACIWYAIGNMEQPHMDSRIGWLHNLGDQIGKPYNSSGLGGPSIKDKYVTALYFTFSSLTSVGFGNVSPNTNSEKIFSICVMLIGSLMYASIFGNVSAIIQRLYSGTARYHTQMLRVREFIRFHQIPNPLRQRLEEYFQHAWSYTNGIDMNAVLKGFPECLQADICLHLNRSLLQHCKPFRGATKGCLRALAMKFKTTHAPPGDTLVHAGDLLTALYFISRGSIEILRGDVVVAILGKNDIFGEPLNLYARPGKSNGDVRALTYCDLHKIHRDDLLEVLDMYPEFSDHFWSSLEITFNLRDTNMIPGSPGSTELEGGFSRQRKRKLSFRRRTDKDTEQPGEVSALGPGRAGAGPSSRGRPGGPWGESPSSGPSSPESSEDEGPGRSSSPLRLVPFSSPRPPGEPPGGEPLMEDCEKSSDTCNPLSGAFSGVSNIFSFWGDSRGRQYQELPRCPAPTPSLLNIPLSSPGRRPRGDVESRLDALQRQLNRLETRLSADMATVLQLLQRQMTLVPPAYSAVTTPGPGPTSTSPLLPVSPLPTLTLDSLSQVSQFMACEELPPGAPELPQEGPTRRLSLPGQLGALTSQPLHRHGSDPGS

With `Clc1ccc2nc(N3CCC(N4CCCCC4)CC3)sc2n1`, on Histamine H3 receptor [1], the Ki was 1700 nM. At hERG (KCNH2), `COc1cc(-c2cnc3nc(N4CCC(N5CCCCC5)CC4)sc3c2)ccn1` yielded an inhibition at 10 µM of 98%.

`N#Cc1ccc(-c2cc3sc(N4CCC(N5CCCCC5)CC4)nc3cn2)cc1`: the Ki at Histamine H3 receptor [1] worked out at 126 nM.

Consider `COc1cccc(-c2cnc3nc(N4CCC(N5CCCCC5)CC4)sc3c2)c1`, for which the inhibitory constant (Ki) at Histamine H3 receptor [1] was 140 nM. With `CC(=O)c1cccc(-c2cnc3nc(N4CCC(N5CCCCC5)CC4)sc3c2)c1`, the inhibition constant Ki on Histamine H3 receptor [1] came out at 33 nM. On the same count and under the same terms, then `CC(=O)Nc1cc2sc(N3CCC(N4CCCCC4)CC3)nc2cn1`, with 53 nM. As for `Nc1cnc(-c2cnc3nc(N4CCC(N5CCCCC5)CC4)sc3c2)cn1`, at hERG (KCNH2), the inhibition at 10 µM came to 20%. `CC(=O)Nc1ccc(-c2cnc3nc(N4CCC(N5CCCCC5)CC4)sc3c2)cn1` yielded an inhibition constant (Ki) at Histamine H3 receptor [2] of 20 nM. The compound also displayed an Activity in the data set on Mus musculus [3] of 45%. Further, the inhibition at 10 µM against hERG (KCNH2) was 20%. For the compound `CC(=O)c1cccc(-c2cc3sc(N4CCC(N5CCCCC5)CC4)nc3cn2)c1`, on Histamine H3 receptor [1], the Ki turned out to be 80 nM. For the compound `CC(=O)Nc1cnc2nc(N3CCC(N4CCCCC4)CC3)sc2c1`, the Ki on Histamine H3 receptor [1] is 31 nM. The same measure, in the same setting: then `c1cc2sc(N3CCC(N4CCCCC4)CC3)nc2cn1`, with 128 nM. The compound `Fc1cc(-c2cc3sc(N4CCC(N5CCCCC5)CC4)nc3cn2)ccn1` yielded an inhibition at 10 µM against hERG (KCNH2) of 85%. For `COc1cccc(-c2cc3sc(N4CCC(N5CCCCC5)CC4)nc3cn2)c1`, the Ki on Histamine H3 receptor [1] amounted to 230 nM. On the same count and under the same terms, for `Oc1ccc(-c2cc3sc(N4CCC(N5CCCCC5)CC4)nc3cn2)cc1` the value was 213 nM. In the case of `COc1cc(-c2cc3sc(N4CCC(N5CCCCC5)CC4)nc3cn2)ccn1`, the inhibition at 10 µM against hERG (KCNH2) was found to be 91%. Compound `Fc1ccc(-c2cc3sc(N4CCC(N5CCCCC5)CC4)nc3cn2)cn1` had a Ki at Histamine H3 receptor [2] of 89 nM. For the same compound, the Activity in the data set with Mus musculus [3] is 95%. In data set [4], this compound came in with an AUC(0-t) at 24 h of 624 ng·h/mL. Further, the values for the Cmax in data set [5] and in data set [6] were 234 ng/mL and 33 ng/mL, respectively. In the data set “in vivo [7]”, the area under the curve AUC(0-t) at 6 h was 1070 ng·h/mL. Consider `Brc1cnc2nc(N3CCC(N4CCCCC4)CC3)sc2c1`, for which the inhibition constant Ki on Histamine H3 receptor [1] was found to be 141 nM.

As to `Nc1ccc(-c2cnc3nc(N4CCC(N5CCCCC5)CC4)sc3c2)cn1`, the Activity with Mus musculus [3] is reported as 3%. Consider `N#Cc1cc(-c2cc3sc(N4CCC(N5CCCCC5)CC4)nc3cn2)ccc1F`, for which the Ki at Histamine H3 receptor [1] stood at 46 nM.

On to `Nc1cc2sc(N3CCC(N4CCCCC4)CC3)nc2cn1`, for which the Ki at Histamine H3 receptor [1] was determined as 73 nM. The same measure, in the same setting: for `N#Cc1cc2sc(N3CCC(N4CCCCC4)CC3)nc2cn1` the value was 35 nM. `Clc1cc2sc(N3CCC(N4CCCCC4)CC3)nc2cn1` yielded a Ki at Histamine H3 receptor [2] of 75 nM. Besides, the AUC(0-t) at 6 h in “in vivo [7]” is 56 ng·h/mL. The compound further came in with a concentration ratio (Kp) at 96 h in “in vivo [8]” of 4.52. The same compound gave an inhibition at 10 µM against hERG (KCNH2) of 59%. This compound showed an Activity in the data set with Mus musculus [9] of 80%. Turning to `c1ncc(-c2cnc3nc(N4CCC(N5CCCCC5)CC4)sc3c2)cn1`, affinity at Histamine H3 receptor [2] was put at a Ki of 66 nM. In the data set on Mus musculus [3], this compound yielded an Activity of 0%. Besides, the inhibition at 10 µM at hERG (KCNH2) was 30%.

`CCCN1CCN(c2nc3cnccc3s2)CC1`: on Histamine H3 receptor [10], the Kb is 56.2 nM. On to `Nc1cnc2nc(N3CCC(N4CCCCC4)CC3)sc2c1`, for which the Ki on Histamine H3 receptor [1] stood at 79 nM. Same read-out and setting: for `Clc1cnc2nc(N3CCC(N4CCCCC4)CC3)sc2c1` the value was 125 nM. The compound `Oc1ccc(-c2cc3sc(N4CCC(N5CCCCC5)CC4)nc3cn2)cn1` had an inhibition constant Ki on Histamine H3 receptor [2] of 20 nM. This compound also showed an Activity with Mus musculus [3] of 1%. The compound `Fc1ncccc1-c1cc2sc(N3CCC(N4CCCCC4)CC3)nc2cn1` gave an inhibition at 10 µM against hERG (KCNH2) of 88%.

Regarding `c1cnc2nc(N3CCC(N4CCCCC4)CC3)sc2c1`, the Ki on Histamine H3 receptor [1] is 139 nM.

Take `N#Cc1cnc2nc(N3CCC(N4CCCCC4)CC3)sc2c1`: the Ki at Histamine H3 receptor [1] stood at 36 nM. `N#Cc1cc(-c2cnc3nc(N4CCC(N5CCCCC5)CC4)sc3c2)ccc1F`: the exposure AUC(0-t) at 6 h in the data set “in vivo [7]” came out at 339 ng·h/mL. For `Oc1ccc(-c2cnc3nc(N4CCC(N5CCCCC5)CC4)sc3c2)cc1`, the Ki on Histamine H3 receptor [1] stood at 59 nM.

One may read the Ki as a dissociation constant, usually derived from enzyme kinetics or from competition with a known ligand. Usually inhibition stands for the relative decrease from the control value, in per cent. The term AUC(0-t) denotes exposure summed from dosing to a finite time, without extrapolation to infinity. What is called Cmax is the peak of the concentration-time curve. One may read the Kp as tissue or fluid exposure divided by exposure in the circulation.
